According to ChEMBL document CHEMBL4130429, “Hydroxytriazole derivatives as potent and selective aldo-keto reductase 1C3 (AKR1C3) inhibitors discovered by bioisosteric scaffold hopping approach” (Eur J Med Chem, 2017):
Activity calls are given as the source filed them. The calls are words filed in the database; no cut-off is given here.

Assays:
[1] = target: T1, Aldo-keto reductase family 1 member C3 (Homo sapiens, UniProt P42330); assay: Inhibition of recombinant human AKR1C3 expressed in Escherichia coli BL21 (DE) using [14C]androstenedione as substrate in presence of NADPH generating system
T1 sequence (P42330 whole entry): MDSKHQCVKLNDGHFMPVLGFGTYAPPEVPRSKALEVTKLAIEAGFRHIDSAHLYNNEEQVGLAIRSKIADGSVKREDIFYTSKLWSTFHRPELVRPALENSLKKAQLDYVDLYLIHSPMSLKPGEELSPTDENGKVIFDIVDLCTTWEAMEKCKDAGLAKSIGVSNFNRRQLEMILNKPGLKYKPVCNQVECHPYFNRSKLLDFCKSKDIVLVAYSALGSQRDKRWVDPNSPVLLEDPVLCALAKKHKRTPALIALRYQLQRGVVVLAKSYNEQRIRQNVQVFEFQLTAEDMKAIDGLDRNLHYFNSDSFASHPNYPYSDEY
Method in brief: (§1)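 E. coli expressing AKR1C3, unlysed, suspended in 100 mM phosphate pH 6.6 (~15 µg protein). Incubated with [14C]androstenedione (6×10^-4 µCi), Tween 80 0.1 mg/mL, 1 mM ATP, 1 mM MgCl2 and NADPH-generating system (1 mM NADP+, 3 mM glucose-6-phosphate, 3 U G6PDH) for 30 min at 30 °C with shaking. Conversion to testosterone quantified by radioactivity scanning of TLC.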

[2] = target: T2, Aldo-keto reductase family 1 member C3 (Homo sapiens) (UniProt P42330); assay: Inhibition of recombinant human AKR1C3 expressed in Escherichia coli BL21 […] at 50 uM using [14C]androstenedione as substrate in presence of NADPH generating system; method in brief: as §1
T2 sequence (whole entry): T1 sequence (P42330 whole entry)

CWR22R [3] = assay: Antiproliferative activity against human 22Rv1 cells at 20 uM after 72 hrs by sulforhodamine B colorimetric proliferation assay; type: functional, cell-based
CWR22R [4] = assay: Antiproliferative activity against human 22Rv1 cells at 10 uM after 72 hrs by sulforhodamine B colorimetric proliferation assay; type: functional, cell-based
CWR22R [5] = assay: Antiproliferative activity against human 22Rv1 cells after 72 hrs by sulforhodamine B colorimetric proliferation assay; type: functional, cell-based; settings: 22Rv1, 72 h
Method in brief: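 22RV1 castration-resistant prostate cells were seeded at 10,000 cells/well in RPMI with 10% charcoal-stripped serum and allowed to adhere for 24 h at 37 °C, 5% CO2. Inhibitor dilutions in ethanol were added in triplicate for 72 h, with ethanol-matched controls (max 1% v/v). Growth was read by SRB and given as %T/C (treated/control OD). Means of two experiments, each in triplicate.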

[6] = target: T3, Prostaglandin G/H synthase 1 (Ovis aries) (UniProt P05979); assay: Inhibition of ovine COX1 assessed as reduction in PGF2alpha production at 100 uM by ELISA
T3 sequence (whole entry): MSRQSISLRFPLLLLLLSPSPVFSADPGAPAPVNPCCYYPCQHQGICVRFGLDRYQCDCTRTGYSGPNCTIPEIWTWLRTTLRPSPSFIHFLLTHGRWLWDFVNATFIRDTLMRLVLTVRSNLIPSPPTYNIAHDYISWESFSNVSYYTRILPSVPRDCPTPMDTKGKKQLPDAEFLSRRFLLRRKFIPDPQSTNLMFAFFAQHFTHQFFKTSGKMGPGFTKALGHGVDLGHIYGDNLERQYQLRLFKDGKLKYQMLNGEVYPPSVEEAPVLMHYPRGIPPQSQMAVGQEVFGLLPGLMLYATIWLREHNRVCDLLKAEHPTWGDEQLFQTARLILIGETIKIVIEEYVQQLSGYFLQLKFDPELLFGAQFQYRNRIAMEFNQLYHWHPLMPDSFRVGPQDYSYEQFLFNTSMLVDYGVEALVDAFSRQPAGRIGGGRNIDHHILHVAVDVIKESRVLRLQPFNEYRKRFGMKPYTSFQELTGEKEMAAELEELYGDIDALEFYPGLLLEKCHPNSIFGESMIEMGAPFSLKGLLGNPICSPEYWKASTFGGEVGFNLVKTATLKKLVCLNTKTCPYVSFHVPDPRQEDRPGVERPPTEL

CWR22R [7] = assay: Synergistic antiproliferative activity against human 22Rv1 cells at 60 uM after 72 hrs in presence of 20 uM enzalutamide by sulforhodamine B colorimetric proliferation assay; type: functional
Method in brief: (§2)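 Co-treatment by SRB assay: 22RV1 cells in RPMI with 10% charcoal-stripped serum, given 60 µM inhibitor with or without 10 µM abiraterone or 20 µM enzalutamide for 72 h. Growth expressed as % T/C (mean OD treated/control ×100). Means of two experiments in triplicate.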

CWR22R [8] = assay: Synergistic antiproliferative activity against human 22Rv1 cells at 60 uM after 72 hrs in presence of 10 uM abiraterone by sulforhodamine B colorimetric proliferation assay; type: functional; method in brief: as §2
[9] = target: T4, Aldo-keto reductase family 1 member C2 (Homo sapiens, UniProt P52895); assay: Inhibition of AKR1C2 (unknown origin) using S-tetralol as substrate by fluorimtery
T4 sequence (P52895 whole entry): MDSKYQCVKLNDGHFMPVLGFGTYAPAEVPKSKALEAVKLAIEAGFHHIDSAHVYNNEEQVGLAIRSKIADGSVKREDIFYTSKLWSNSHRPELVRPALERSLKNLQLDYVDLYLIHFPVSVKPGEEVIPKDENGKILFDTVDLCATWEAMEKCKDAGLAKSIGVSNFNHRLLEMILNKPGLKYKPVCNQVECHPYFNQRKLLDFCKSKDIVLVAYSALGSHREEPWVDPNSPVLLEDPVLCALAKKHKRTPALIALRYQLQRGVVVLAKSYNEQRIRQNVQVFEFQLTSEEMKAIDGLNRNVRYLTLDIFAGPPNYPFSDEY
Method in brief: (§3)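 Purified recombinant enzyme (GST-tagged, glutathione-sepharose purified, thrombin-cleaved) with S-tetralol in 100 mM phosphate pH 7, 200 µM NADP+, 10% ethanol. IC50 from initial velocities versus solvent controls; means of two experiments in triplicate.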

[10] = target: T5, Prostaglandin G/H synthase 1 (Ovis aries, UniProt P05979); assay: Inhibition of ovine COX1 assessed as reduction in PGF2alpha production by ELISA
T5 sequence (P05979 whole entry): T3 sequence (whole entry)
Method in brief: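 Commercial COX (ovine COX-1/human COX-2) inhibitor screening kit. PGH2 formed by COX is reduced by SnCl2 to PGF2α, which is quantified by ELISA absorbance. IC50 by linear regression. Mean ± SE of at least three experiments.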

Homo sapiens [11] = organism: Homo sapiens; assay: Selectivity index, ratio of IC50 for AKR1C2 (unknown origin) to IC50 for AKR1C3 (unknown origin)
[12] = target: Prostaglandin G/H synthase 2 (Homo sapiens) (UniProt P35354); assay: Inhibition of human COX2 assessed as reduction in PGF2alpha production at 100 uM by ELISA
Chain of Prostaglandin G/H synthase 2 (Homo sapiens) (P35354 whole entry, looked up): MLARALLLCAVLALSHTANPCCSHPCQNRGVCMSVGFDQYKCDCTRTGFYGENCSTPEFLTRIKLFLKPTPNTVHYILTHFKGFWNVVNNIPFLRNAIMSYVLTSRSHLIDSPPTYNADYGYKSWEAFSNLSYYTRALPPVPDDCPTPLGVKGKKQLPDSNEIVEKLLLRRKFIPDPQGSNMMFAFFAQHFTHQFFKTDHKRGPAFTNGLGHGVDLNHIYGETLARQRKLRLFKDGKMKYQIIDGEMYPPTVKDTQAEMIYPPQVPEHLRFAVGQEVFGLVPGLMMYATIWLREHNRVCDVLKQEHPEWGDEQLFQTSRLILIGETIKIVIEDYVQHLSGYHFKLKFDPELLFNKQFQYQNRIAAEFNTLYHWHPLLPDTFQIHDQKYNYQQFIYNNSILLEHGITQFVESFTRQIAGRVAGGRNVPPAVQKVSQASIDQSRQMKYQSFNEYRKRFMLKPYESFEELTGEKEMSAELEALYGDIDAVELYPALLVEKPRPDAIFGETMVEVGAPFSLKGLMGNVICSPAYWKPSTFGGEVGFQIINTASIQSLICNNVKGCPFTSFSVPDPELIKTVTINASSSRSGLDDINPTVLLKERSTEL

CWR22R [13] = assay: Inhibition of AKR1C3-mediated testosterone production in human 22Rv1 cells after 1 hr in presence of androstenedione by ELISA; type: functional, cell-based
Method in brief: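 22RV1 cells seeded at 30,000/well in RPMI with 10% charcoal-stripped serum, 24 h. Inhibitor added at four concentrations for 1 h, then 28 nM androstenedione, further 24 h. Supernatant testosterone measured by ELISA at 405 nm against a standard curve, corrected for androstenedione cross-reactivity. Means of two experiments in triplicate.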

CWR22R [14] = assay: Antiproliferative activity against human 22Rv1 cells at 60 uM after 72 hrs by sulforhodamine B colorimetric proliferation assay; type: functional, cell-based
[15] = target: T1, Aldo-keto reductase family 1 member C3; assay: Inhibition of AKR1C3 (unknown origin) using S-tetralol as substrate in presence of NADP+ by fluorimtery
Method in brief: as §3, with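 “ethanol. […] NADPH formation followed fluorimetrically (ex 340/em 460 nm) at 37 °C.” for “ethanol.”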

Homo sapiens [16] = organism: Homo sapiens; assay: Selectivity index, ratio of IC50 for human COX2 to IC50 for AKR1C3 (unknown origin)
CWR22R [17] = assay: Inhibition of AKR1C3-mediated testosterone production in human 22Rv1 cells at 100 uM after 1 hr in presence of androstenedione by ELISA; type: functional; settings: 22Rv1, 1 h
[18] = Selectivity index, ratio of IC50 for ovine COX1 to IC50 for AKR1C3 (unknown origin)

In the case of Cn1nnc(O)c1C(=O)Nc1cccc(C(F)(F)F)c1, the IC50 [1] is reported as 32.8 µM.

For O=C(Nc1cccc(C(F)(F)F)c1)c1nonc1O, the IC50 [1] was over 50 µM and the inhibition [2] was 35.4%.

O=C(Nc1cccc(C(F)(F)F)c1)c1nsnc1O gave an IC50 [1] of at least 50 µM and an inhibition [2] of 47.2%.

With CNC(=O)c1ccc(N2C(=S)N(c3ccc(C#N)c(C(F)(F)F)c3)C(=O)C2(C)C)cc1F the Activity (CWR22R [3]) was “inactive”.

In the case of C[C@]12CC[C@H](O)CC1=CC[C@@H]1[C@@H]2CC[C@]2(C)C(c3cccnc3)=CC[C@@H]12, the Activity (CWR22R [4]) is reported as “inactive”.

O=C(Nc1cccc(C(F)(F)F)c1)c1nn(CC2CC2)nc1O showed an IC50 [1] of over 50 µM and an inhibition [2] of 5.35%.

Compound COc1ccc(Cn2nnc(O)c2C(=O)Nc2cccc(C(F)(F)F)c2)cc1 has an IC50 (CWR22R [5]) of 81.4 µM, an inhibition [6] of 0% and an Activity (CWR22R [7]) of 50%. It also gave an Activity (CWR22R [8]) of 45%, an IC50 [9] of 73.2 µM and an IC50 [1] of 3.56 µM. For the same compound, the IC50 [10] was over 100 µM, the Ratio IC50 (Homo sapiens [11]) was 236 and the inhibition [12] was 12%. The inhibition (CWR22R [13]) was “Dose-dependent effect”, the Activity (CWR22R [14]) was “inactive” and the IC50 [15] was 0.31 µM. The Ratio IC50 (Homo sapiens [16]) was over 322, the inhibition at 100 µM (CWR22R [17]) was 50% and the Ratio IC50 [18] was over 322.

O=C(Nc1cccc(C(F)(F)F)c1)c1c(O)nnn1CC1CC1 gave an inhibition [6] of 17%, an IC50 [9] of 70.6 µM and an IC50 [1] of 13.2 µM. It also gave an IC50 [10] of over 100 µM, a Ratio IC50 (Homo sapiens [11]) of 44 and an inhibition [12] of 9.6%. It also gave an IC50 [15] of 1.6 µM, a Ratio IC50 (Homo sapiens [16]) of over 63 and a Ratio IC50 [18] of over 63.

Work on Cn1nc(O)c(C(=O)Nc2cccc(C(F)(F)F)c2)n1 yielded an IC50 [1] of over 50 µM and an inhibition [2] of 18.5%.

Work on O=C(O)c1ccccc1Nc1cccc(C(F)(F)F)c1 [FLUFENAMIC ACID] yielded an IC50 (CWR22R [5]) of 115 µM, an IC50 [1] of 8.63 µM and an IC50 [10] of 14 µM. For the same compound, the IC50 [15] was 0.44 µM.

O=C(Nc1cccc(C(F)(F)F)c1)c1c(O)nnn1Cc1ccccc1 showed an IC50 (CWR22R [5]) of 67.1 µM, an inhibition [6] of 15% and an IC50 [9] of 62.9 µM. It also gave an IC50 [1] of 10.2 µM, an IC50 [10] of over 100 µM and a Ratio IC50 (Homo sapiens [11]) of 131. The inhibition [12] was 7.5%, the IC50 [15] was 0.48 µM and the Ratio IC50 (Homo sapiens [16]) was over 208. The Ratio IC50 [18] was over 208.
